Data reported in ChEMBL document CHEMBL1125559, “Analogues of platelet activating factor. 7. Bis-aryl amide and bis-aryl urea receptor antagonists of PAF” (J Med Chem, 1992).

Assays:
Mus musculus [1] = experiment: Compound was evaluated for PAF-induced lethality in mouse (intraperitoneally at a dose of 1.0 mg/kg in saline 0.5 hr before lethal intravenous PAF challenge 75-150 mg/kg); 14/24; assay type: ADME, organism-based; design: dose 1 mg/kg; settings: in vivo
In short: (§1)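 Female Swiss-Webster mice (20-25 g) received test compound ip in saline (10 mL/Kg); controls got saline alone. The PAF dose was chosen daily from small pilot groups. Survival was scored at 1.5 h and recorded as dead/total.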

Mus musculus [2] = experiment: Compound was evaluated for PAF-induced lethality in mouse (intraperitoneally at a dose of 1.0 mg/kg in saline 0.5 hr before lethal intravenous PAF challenge 75-150 mg/kg); assay type: ADME, organism-based; design: dose 1 mg/kg, route intraperitoneal; settings: in vivo; in short: as §1
Oryctolagus cuniculus [3] = species: Oryctolagus cuniculus; experiment: Concentration required to inhibit PAF (5*10e-8 M) induced platelet aggregation in rabbit platelet rich plasma(PRP) by 50%; assay type: functional, organism-based
In short: (§2)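 Rabbit PRP came from blood spun at 800 rpm for 15 min at room temperature, with platelet counts of 350 000–550 000/µL. PRP was equilibrated 1–2 min at 37 °C in an aggregometer. It was preincubated 5 min with test compound (final 10^-8 to 10^-5 M; methanol stock diluted in saline) or saline, then challenged with L-C16-PAF. IC50 was taken from concentration–response curves of aggregation magnitude and averaged over separate determinations.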

Oryctolagus cuniculus [4] = species: Oryctolagus cuniculus; experiment: Concentration required to inhibit PAF (1*10e-7 M) induced platelet aggregation in rabbit platelet rich plasma(PRP) by 50%; assay type: functional, organism-based; in short: as §2
Mus musculus [5] = experiment: Compound was evaluated for PAF-induced lethality in mouse (intraperitoneally at a dose of 1.0 mg/kg in saline 0.5 hr before lethal intravenous PAF challenge 75-150 mg/kg); 12/12; assay type: ADME, organism-based; design: dose 1 mg/kg; settings: in vivo; in short: as §1
Mus musculus [6] = experiment: Compound was evaluated for PAF-induced lethality in mouse (intraperitoneally at a dose of 1.0 mg/kg in saline 0.5 hr before lethal intravenous PAF challenge 75-150 mg/kg); 9/23; assay type: ADME, organism-based; design: dose 1 mg/kg, route intravenous; settings: in vivo; in short: as §1
Oryctolagus cuniculus [7] = species: Oryctolagus cuniculus; experiment: Concentration required to inhibit PAF (5*10e-8 M) induced platelet aggregation in rabbit platelet rich plasma(PRP) by 50% at 10 uM; assay type: functional
Oryctolagus cuniculus [8] = species: Oryctolagus cuniculus; experiment: Concentration required to inhibit PAF (5*10e-8 M) induced platelet aggregation in rabbit platelet rich plasma(PRP) by 50% at 10 uM; NI= No inhibition; assay type: functional, organism-based
Mus musculus [9] = experiment: Compound was evaluated number of mouse dead out of total (intraperitoneally at a dose of 1.0 mg/kg in saline 0.5 hr before lethal intravenous PAF challenge 75-150 mg/kg); 6/12; assay type: ADME, organism-based; design: dose 1 mg/kg, route intravenous; settings: in vivo; in short: as §1
Mus musculus [10] = experiment: Compound was evaluated for PAF-induced lethality in mouse (intraperitoneally at a dose of 1.0 mg/kg in saline 0.5 hr before lethal intravenous PAF challenge 75-150 mg/kg); 11/14; assay type: ADME, organism-based; design: dose 1 mg/kg; settings: in vivo; in short: as §1
Mus musculus [11] = experiment: Compound was evaluated for PAF-induced lethality in mouse (intraperitoneally at a dose of 1.0 mg/kg in saline 0.5 hr before lethal intravenous PAF challenge 75-150 mg/kg); 16/27; assay type: ADME, organism-based; design: dose 1 mg/kg; settings: in vivo; in short: as §1
Mus musculus [12] = experiment: Compound was evaluated for PAF-induced lethality in mouse (intraperitoneally at a dose of 1.0 mg/kg in saline 0.5 hr before lethal intravenous PAF challenge 75-150 mg/kg); 5/12; assay type: ADME, organism-based; design: dose 1 mg/kg, route intravenous; settings: in vivo; in short: as §1
Mus musculus [13] = experiment: Compound was evaluated for PAF-induced lethality in mouse (intraperitoneally at a dose of 1.0 mg/kg in saline 0.5 hr before lethal intravenous PAF challenge 75-150 mg/kg); 10/17; assay type: ADME, organism-based; design: dose 1 mg/kg; settings: in vivo; in short: as §1
Mus musculus [14] = experiment: Compound was evaluated for PAF-induced lethality in mouse (intraperitoneally at a dose of 1.0 mg/kg in saline 0.5 hr before lethal intravenous PAF challenge 75-150 mg/kg); 9/24; assay type: ADME, organism-based; design: dose 1 mg/kg; settings: in vivo; in short: as §1
Mus musculus [15] = experiment: Compound was evaluated for PAF-induced lethality in mouse (intraperitoneally at a dose of 1.0 mg/kg in saline 0.5 hr before lethal intravenous PAF challenge 75-150 mg/kg); 11/13; assay type: ADME, organism-based; design: dose 1 mg/kg; settings: in vivo; in short: as §1

Row | SMILES | Lethality (Mus musculus [2]) [%] | IC50 (Oryctolagus cuniculus [3]) [nM] | other results
1 | CCCCCCCCCCCCCCOc1ccc(CCCN(C(C)=O)c2cccc(C[n+]3csc(C)c3)c2)cc1.[Br-] | 58 | 3100 | Dead/total (Mus musculus [1]): 14
2 | CCCCCCCCCCCCCCOc1ccc(CN(C(C)=O)c2cccc(C[n+]3csc(C)c3)c2)cc1C(C)(C)C |  |  | IC50 (Oryctolagus cuniculus [4]): 350 nM
3 | CCCCCCCCCCCCCCOc1cccc(CC(=O)Nc2cccc(C[n+]3csc(C)c3)c2)c1.[Br-] | 100 | 550 | Dead/total (Mus musculus [5]): 12
4 | CCCCCCCCCCCCCCOc1ccc(NC(=O)c2cccc(C[n+]3csc(C)c3)c2)cc1 |  | 2700 | 
5 | CCCCCCCCCCCCCCOc1ccc(C)cc1CN(C(C)=O)c1cccc(C[n+]2csc(C)c2)c1.[Br-] | 39 | 1500 | Dead/total (Mus musculus [6]): 9
6 | CCCCCCCCCCCCCCOc1c(OC)cc(CN(C(C)=O)c2cccc(C[n+]3csc(C)c3)c2)cc1OC |  | 570 | 
7 | CCCCCCCCCCCCCCOc1cccc(CC(=O)Nc2ccccc2C[n+]2csc(C)c2)c1.[Br-] |  |  | Inhibition (Oryctolagus cuniculus [7]): 23%
8 | CCCCCCCCCCCCCCOc1ccc(CN(C(C)=O)c2ccc(C[n+]3csc(C)c3)cc2)cc1 |  | 2100 | 
9 | CCCCCCCCCCCCCCOc1ccc(CNC(=O)c2cccc(C[n+]3csc(C)c3)c2)cc1 |  | 400 | 
10 | CCCCCCCCCCCCCCOc1ccc(CC(=O)Nc2ccccc2C[n+]2csc(C)c2)cc1.[Br-] |  |  | IC50 (Oryctolagus cuniculus [8]): Not Active
11 | CCCCCCCCCCCCCCOc1c(C)cc(CNC(=O)c2cccc(C[n+]3csc(C)c3)c2)cc1C |  | 3100 | 
12 | CCCCCCCCCCCCOc1ccc(CC(=O)Nc2cccc(C[n+]3csc(C)c3)c2)cc1.[Br-] | 55 | 2900 | Dead/total (Mus musculus [9]): 6
13 | CCCCCOc1c(OC)cc(CN(C(C)=O)c2cccc(C[n+]3csc(C)c3)c2)cc1OC |  | 2300 | 
14 | CCCCCCCCCCCCCCOc1ccc(CN(C(=O)CCC)c2cccc(C[n+]3csc(C)c3)c2)cc1.[Br-] | 79 | 260 | Dead/total (Mus musculus [10]): 11
15 | CCCCCCCCCCCCCCOc1ccc(CNC(=O)c2cccc(C[n+]3csc(C)c3)c2)cc1C(C)(C)C |  | 3500 | 
16 | CCCCCCCCCCCCCCOc1ccc(OC)cc1CN(C(C)=O)c1cccc(C[n+]2csc(C)c2)c1.[Br-] | 59 | 320 | Dead/total (Mus musculus [11]): 16
17 | CCCCCCCCCCCCCCOc1ccc(CCC(=O)Nc2cccc(C[n+]3csc(C)c3)c2)cc1.[Br-] | 50 | 7300 | Dead/total (Mus musculus [12]): 5
18 | CCCCCCCCCCCCCCOc1ccc(CN(C(C)=O)c2cccc(C[n+]3csc(C)c3)c2)cc1Cl.[Br-] | 59 | 130 | Dead/total (Mus musculus [13]): 10
19 | CCCCCCCCCCCCCCOc1ccc(CN(C(C)=O)c2cccc(C[n+]3csc(C)c3)c2)cc1.[Br-] | 38 | 260 | Dead/total (Mus musculus [14]): 9
20 | CCCCCCCCCCCCCCOc1ccc(NC(=O)Nc2cccc(C[n+]3csc(C)c3)c2)cc1 |  | 1500 | 
21 | CCCCCCCCCCCCCCOc1ccc(C(=O)Nc2cccc(C[n+]3csc(C)c3)c2)cc1 |  | 5900 | 
22 | CCCCCCCCCCCCCCOc1c(CN(C(C)=O)c2cccc(C[n+]3csc(C)c3)c2)cccc1OC.[Br-] | 85 | 2500 | Dead/total (Mus musculus [15]): 11
23 | CCCCCCCCCCCCCCCCOc1ccc(OCC(=O)Nc2ccccc2C[n+]2csc(C)c2)cc1 |  | 11200 | 
